Measured values pooled from the literature.
Protocols differ between the studies behind these lines.
Target: Casein kinase I isoform gamma-3 (CSNK1G3, Homo sapiens, UniProt Q9Y6M4)

Structure (SMILES)	observed	action	method	tested at	measurement	result
Cc1nn(C)cc1-c1nc2c(N3CCN(Cc4ccc(Cl)cc4)CC3)c(Cl)cnc2[nH]1	binding		competition with immobilised ligand	1 µM	remaining binding	100%
Cn1cc(-c2cc(F)cc(N3CCn4c(cc5c4CCCC5)C3=O)c2CO)cc(Nc2ccc(N3CCN(C4COC4)CC3)cn2)c1=O	enzyme activity	inhibitor		0.1 µM	inhibition	7%
N#CC1(c2ccccn2)CCN(Cc2cc(C(=O)O)c(=O)n3ccccc23)CC1	cell-free assay		competition with immobilised ligand	1 µM	remaining binding	93%
COc1ncccc1-c1cnn2ccc(N3CCN(C(=O)OC(C)C)CC3)nc12	binding		competition with immobilised ligand	1 µM	remaining binding	92%
CC(C)(C)c1cc(C=C(C#N)C#N)cc(Br)c1O	enzyme activity	inhibitor		0.5 µM	remaining activity	85.8%
Cn1cncc1[C@@](O)(COc1ccc(C#N)cc1-c1ccc(OC(F)(F)F)cc1)c1ccc(C#N)cc1	cell-free assay		competition with immobilised ligand	1 µM	remaining binding	100%
COc1cc(Nc2ncc(F)c(Nc3ccc4c(n3)NC(=O)C(C)(C)O4)n2)cc(OC)c1OC	binding		competition with immobilised ligand	10 µM	inhibition	0%
Cn1cc(-c2cccc(N3CCc4c(sc5c4CC(C)(C)C5)C3=O)c2CO)cc(Nc2ccncn2)c1=O	enzyme activity	inhibitor		1 µM	inhibition	-1%
O=c1[nH]c2ccccc2n1C1CCN(Cc2ccc(-c3[nH]c4cc5ncnc5cc4nc3-c3ccccc3)cc2)CC1	cell-free assay			0.5 µM	remaining signal	96.5%
